# Experimental data reported in ChEMBL document CHEMBL1122629, “Potent and selective antagonists of the antidiuretic responses to arginine-vasopressin based on modifications of [1-(beta-mercapto-beta,beta-pentamethylenepropionic acid),2-D-isoleucine,4- valine]arginine-vasopressin at position 4” (J Med Chem, 1984).
# *1 amine or outer side, *2 acyl side, *3 side chain or, on linkers, in order; H or OH if unused. Where a SMILES comes first, the peptide text is derived from it. Bridges are numbered along the chain shown (N, C = ends). [ ]: non-standard residue; d: D form. X1 = O=C(CC1(S[*:2])CCCCC1)[*:1]; Orn = NCCC[C@H](N)C(=O)O
# Legend:
# Rattus norvegicus [1] = organism: Rattus norvegicus; assay: Anti-oxytocic activity on isolated rat uterus in absence of Mg2+. pA2 value is negative logarithm of effective dose (ED); assay type: functional; conditions: read-out: pA2 (converted)
# Method in brief: (§1)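 Isolated rat uterus, with USP posterior pituitary reference standard as agonist. Antagonism expressed as pA2.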
# Rattus norvegicus [2] = organism: Rattus norvegicus; assay: Anti-oxytocic activity on isolated rat uterus in presence of 0.5 mM of Mg2+. pA2 value is negative logarithm of effective dose (ED); assay type: functional; conditions: read-out: pA2 (converted); method in brief: as §1
# Rattus norvegicus [3] = organism: Rattus norvegicus; assay: Antidiuretic activity in rats and pA2 value is negative logarithm of effective dose (ED); assay type: functional, organism-based; conditions: Urine, read-out: pA2 (converted)
# Method in brief: (§2)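 Antidiuretic assay in rats under ethanol anaesthesia against the USP posterior pituitary reference standard. Standard given 20 min after antagonist, or 10 min for analogues lacking agonism. Each peptide given at a high and a low dose. ED is the dose (nmol/kg) that cuts the response to 2x units of agonist to the response to 1x unit given before antagonist. […] Means ± SE, n assays.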
# Rattus norvegicus [4] = assay: Evaluated in vivo for logarithm effective dose (ED); assay type: functional, organism-based
# Rattus norvegicus [5] = assay: In vivo antidiuretic activity in rat measured as dose that reduced the response seen with 2x units of agonist to equal the response seen with 1x unit of agonist administered before antagonist; assay type: functional, Urine; method in brief: as §2
# Rattus norvegicus [6] = organism: Rattus norvegicus; assay: Anti-oxytocic activity in rat uterus and effective dose (ED) was reported.; assay type: functional
# Method in brief: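 Rat uterus in situ, with synthetic oxytocin as agonist. ED is the dose (nmol/kg) that lowers the response to 2x units of agonist to that of 1x unit given before antagonist.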
# Rattus norvegicus [7] = assay: In vivo anti-vasopressor activity in phenoxybenzamine-treated rats under urethane anesthesia is measured as effective dose; assay type: functional
# Method in brief: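 Intravenous vasopressor assay in phenoxybenzamine-treated rats under urethane anaesthesia, agonist USP posterior pituitary reference standard. ED is the dose (nmol/kg) that reduces the response to 2x units of agonist to that of 1x unit given before antagonist. […] Means ± SE, number of assays given.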
# [8] = Ratio of anti-vasopressor ED50 to antiantidiuretic ED50; assay type: functional, Urine
# Method in brief: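 Ratio of antivasopressor ED to antiantidiuretic ED. Each ED is the dose (nmol/kg) that lowers the response to 2x units of agonist to that of 1x unit before antagonist. Measured in rats: vasopressor assay in phenoxybenzamine-treated, urethane-anaesthetised animals; antidiuretic assay under ethanol anaesthesia.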
# Rattus norvegicus [9] = organism: Rattus norvegicus; assay: Anti-oxytocic activity in rat uterus pA2 value is negative logarithm of effective dose (ED); assay type: functional, organism-based; conditions: read-out: pA2 (converted)
SMILES,Kb (Rattus norvegicus [1]) [nM],Kb (Rattus norvegicus [2]) [nM],Kb (Rattus norvegicus [3]) [nM],in vivo pA2 effective dose (as concentration) (Rattus norvegicus [4]) [nM],ED (Rattus norvegicus [5]) [nmol/kg],ED (Rattus norvegicus [6]) [nmol/kg],ED (Rattus norvegicus [7]) [nmol/kg],Ratio [8],Kb (Rattus norvegicus [9]) [nM]
CC[C@@H](C)[C@H]1NC(=O)CC2(CCCCC2)SSC[C@@H](C(=O)N2CCC[C@H]2C(=O)N[C@@H](CCCN=C(N)N)C(=O)NCC(N)=O)NC(=O)[C@H](CC(N)=O)NC(=O)[C@H](CC(C)C)NC(=O)[C@H](Cc2ccccc2)NC1=O,14.5,26.9,158,178,,,,,
CC[C@@H](C)[C@H]1NC(=O)CC2(CCCCC2)SSC[C@@H](C(=O)N2CCC[C@H]2C(=O)N[C@@H](CCCN=C(N)N)C(=O)NCC(N)=O)NC(=O)[C@H](CC(N)=O)NC(=O)[C@H](Cc2ccccc2)NC(=O)[C@H](Cc2ccccc2)NC1=O,74.1,120,,,,,,,
NC(=O)CNC(=O)[C@H](CCCN=C(N)N)NC(=O)[C@@H]1CCCN1C(=O)[C@@H]1CSSC2(CCCCC2)CC(=O)N[C@H](Cc2ccccc2)C(=O)N[C@@H](Cc2ccccc2)C(=O)N[C@@H](CO)C(=O)N[C@@H](CC(N)=O)C(=O)N1,,,,,3.9,13,1.6,0.41,
NCCC[C@@H]1NC(=O)[C@H](Cc2ccccc2)NC(=O)[C@@H](Cc2ccccc2)NC(=O)CC2(CCCCC2)SSC[C@@H](C(=O)N2CCC[C@H]2C(=O)N[C@@H](CCCN=C(N)N)C(=O)NCC(N)=O)NC(=O)[C@H](CC(N)=O)NC1=O ([dF]F[Orn]NCPRG-NH2; linker N-5 via X1) [listing 1 of 2 here],18.6,20,316,26.9,,,,,
CC[C@@H](C)[C@H]1NC(=O)CC2(CCCCC2)SSC[C@@H](C(=O)N2CCC[C@H]2C(=O)N[C@@H](CCCN=C(N)N)C(=O)NCC(N)=O)NC(=O)[C@H](CC(N)=O)NC(=O)[C@H](CCCCN)NC(=O)[C@H](Cc2ccccc2)NC1=O,79.4,251,174,,,,,,
CC[C@@H](C)[C@H]1NC(=O)CC2(CCCCC2)SSC[C@@H](C(=O)N2CCC[C@H]2C(=O)N[C@@H](CCCN=C(N)N)C(=O)NCC(N)=O)NC(=O)[C@H](CC(N)=O)NC(=O)[C@H]([C@@H](C)CC)NC(=O)[C@H](Cc2ccccc2)NC1=O,,,,,0.67,9.4,26,39,
NCCC[C@@H]1NC(=O)[C@H](Cc2ccccc2)NC(=O)[C@@H](Cc2ccccc2)NC(=O)CC2(CCCCC2)SSC[C@@H](C(=O)N2CCC[C@H]2C(=O)N[C@@H](CCCN=C(N)N)C(=O)NCC(N)=O)NC(=O)[C@H](CC(N)=O)NC1=O ([dF]F[Orn]NCPRG-NH2; linker N-5 via X1) [listing 2 of 2 here],,,,,21.3,,1.9,0.09,
CCC[C@@H]1NC(=O)[C@H](Cc2ccccc2)NC(=O)[C@@H]([C@H](C)CC)NC(=O)CC2(CCCCC2)SSC[C@@H](C(=O)N2CCC[C@H]2C(=O)N[C@@H](CCCN=C(N)N)C(=O)NCC(N)=O)NC(=O)[C@H](CC(N)=O)NC1=O [listing 1 of 2 here],,,,,7,22,8.2,1.2,
CC[C@@H](C)[C@H]1NC(=O)CC2(CCCCC2)SSC[C@@H](C(=O)N2CCC[C@H]2C(=O)N[C@@H](CCCN=C(N)N)C(=O)NCC(N)=O)NC(=O)[C@H](CC(N)=O)NC(=O)[C@H](CO)NC(=O)[C@H](Cc2ccccc2)NC1=O,52.5,151,55,617,,,,,
CC[C@@H](C)[C@H]1NC(=O)CC2(CCCCC2)SSC[C@@H](C(=O)N2CCC[C@H]2C(=O)N[C@@H](CCCN=C(N)N)C(=O)NCC(N)=O)NC(=O)[C@H](CC(N)=O)NC(=O)[C@H](CCCN)NC(=O)[C@H](Cc2ccccc2)NC1=O,26.9,195,347,174,,,,,
CCC[C@@H]1NC(=O)[C@H](Cc2ccccc2)NC(=O)[C@@H]([C@H](C)CC)NC(=O)CC2(CCCCC2)SSC[C@@H](C(=O)N2CCC[C@H]2C(=O)N[C@@H](CCCN=C(N)N)C(=O)NCC(N)=O)NC(=O)[C@H](CC(N)=O)NC1=O [listing 2 of 2 here],14.8,15.8,97.7,110,,,,,295
CC[C@@H](C)[C@H]1NC(=O)CC2(CCCCC2)SSC[C@@H](C(=O)N2CCC[C@H]2C(=O)N[C@@H](CCCN=C(N)N)C(=O)NCC(N)=O)NC(=O)[C@H](CC(N)=O)NC(=O)[C@H](CC2CCCCC2)NC(=O)[C@H](Cc2ccccc2)NC1=O,,,,,15.6,,19.1,1.2,
